According to ChEMBL document CHEMBL1159207, “Structure and antimicrobial activity of diterpenes from the roots of Plectranthus hereroensis” (1994):
Converted amounts (≈) assume the structure as drawn.

Experiments:
Shigella dysenteriae = assay: Antimicrobial activity against Shigella dysenteriae by twofold serial broth microdilution assay; format: functional
Candida albicans = assay: Antimicrobial activity against Candida albicans by twofold serial broth microdilution assay; format: functional
Summary of the method: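 Samples were added as Me₂CO or MeOH solutions, with solvent blanks. Incubation was 24 h at 37°. MIC was the lowest concentration preventing visible growth of the organism.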

Escherichia coli = assay: Antimicrobial activity against Escherichia coli by twofold serial broth microdilution assay; format: functional
Summary of the method: (§1)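 Twofold serial broth microdilution in sterile Mueller-Hinton broth, over 500 µg/ml to 7.8 µg/ml. Samples were added as solutions in Me₂CO or MeOH, with solvent blanks included. After 24 h at 37°, MIC was taken as the lowest concentration that inhibited growth.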

Pseudomonas aeruginosa = assay: Antimicrobial activity against Pseudomonas aeruginosa by twofold serial broth microdilution assay; format: functional; summary of the method: as §1
Salmonella typhimurium = assay: Antimicrobial activity against Salmonella Typhimurium by twofold serial broth microdilution assay; format: functional, Salmonella enterica subsp. enterica serovar Typhimurium; settings: Salmonella enterica; summary of the method: as §1
Enterococcus faecalis = assay: Antimicrobial activity against Streptococcus faecalis by twofold serial broth microdilution assay; format: functional; summary of the method: as §1
Vibrio cholerae = assay: Antimicrobial activity against Vibrio cholerae by twofold serial broth microdilution assay; format: functional
Staphylococcus aureus = assay: Antimicrobial activity against Staphylococcus aureus by twofold serial broth microdilution assay; format: functional; summary of the method: as §1

Row | SMILES | MIC (Shigella dysenteriae) | MIC (Candida albicans) | MIC (Escherichia coli) | MIC (Pseudomonas aeruginosa) | MIC (Salmonella typhimurium) | MIC (Enterococcus faecalis) | MIC (Vibrio cholerae) | MIC (Staphylococcus aureus)
1 | C=CCC1=C(O)C(=O)C2=C(C1=O)[C@H](O)C[C@H]1C(C)(C)CCC[C@]21C | ≥ 500 µg/mL | 125 µg/mL (≈ 378 µM) | ≥ 500 µg/mL | 250 µg/mL (≈ 757 µM) | ≥ 500 µg/mL | ≥ 500 µg/mL | – | –
2 | CC(C)C1=C(O)C(=O)C2=C(C1=O)[C@H](O)C[C@H]1C(C)(C)CCC[C@]21C [HORMINONE] | ≥ 500 µg/mL | 250 µg/mL (≈ 752 µM) | ≥ 500 µg/mL | 250 µg/mL (≈ 752 µM) | ≥ 500 µg/mL | ≥ 500 µg/mL | 7.8 µg/mL (≈ 23.5 µM) | 7.8 µg/mL (≈ 23.5 µM)
